Data as given in ChEMBL document CHEMBL4368880, “Synthesis and biological evaluation of 3-(1,3,4-oxadiazol-2-yl)-1,8-naphthyridin-4(1H)-ones as cisplatin sensitizers” (Medchemcomm, 2018).

Columns and labels:
HCT-116 [1] = experiment: Growth inhibition of human HCT116 cells at 10 uM after 24 hrs by MTT assay relative to control; type: functional; conditions: HCT-116, 24 h, read-out: GI
In short: (§1)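 Monolayers seeded 24 h before treatment, then exposed to compound, with DMEM or RPMI 1640 plus 10% FBS as growth medium. MTT (5 mg mL–1 stock) incubated 2–4 h at 37 °C, formazan dissolved in DMSO, and absorbance read at 570 nm. Growth inhibition reported as % of control.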

HCT-116 [2] = experiment: Growth inhibition of human HCT116 cells at 5 uM after 24 hrs by MTT assay relative to control; type: functional; conditions: HCT-116, 24 h, read-out: GI; in short: as §1
L02 = experiment: Cytotoxicity against human LO2 cells assessed as reduction in cell growth at 5 to 10 uM after 24 hrs by MTT assay; type: cell-based; conditions: l02, 24 h
HCT-116 [3] = experiment: Growth inhibition of human HCT116 cells at 2.5 uM after 24 hrs by MTT assay relative to control; type: functional; conditions: HCT-116, 24 h, read-out: GI; in short: as §1
HCT-116 [4] = experiment: Potentiation of cisplatin-induced antiproliferative activity against human HCT116 cells assessed as cell growth inhibition at 2.5 uM preincubated for 24 hrs followed by 2.5 uM cisplatin addition and measured after 48 hrs by MTT assay (reference value: 26.98 +/-2.84%); type: functional; conditions: read-out: GI
A549 [5] = experiment: Growth inhibition of human A549 cells at 10 uM after 24 hrs by MTT assay relative to control; type: functional; conditions: A549, 24 h, read-out: GI; in short: as §1
HepG2 [6] = experiment: Growth inhibition of human HepG2 cells at 10 uM after 24 hrs by MTT assay relative to control; type: functional; conditions: HepG2, 24 h, read-out: GI; in short: as §1
KB [7] = experiment: Growth inhibition of human KB cells at 10 uM after 24 hrs by MTT assay relative to control; type: functional; conditions: read-out: GI; in short: as §1
MCF7 [8] = experiment: Growth inhibition of human MCF7 cells at 10 uM after 24 hrs by MTT assay relative to control; type: functional; conditions: MCF7, 24 h, read-out: GI; in short: as §1
HeLa [9] = experiment: Growth inhibition of human HeLa cells at 10 uM after 24 hrs by MTT assay relative to control; type: functional; conditions: read-out: GI; in short: as §1
A549 [10] = experiment: Growth inhibition of human A549 cells at 5 uM after 24 hrs by MTT assay relative to control; type: functional; conditions: A549, 24 h, read-out: GI; in short: as §1
HepG2 [11] = experiment: Growth inhibition of human HepG2 cells at 5 uM after 24 hrs by MTT assay relative to control; type: functional; conditions: HepG2, 24 h, read-out: GI; in short: as §1
KB [12] = experiment: Growth inhibition of human KB cells at 5 uM after 24 hrs by MTT assay relative to control; type: functional; conditions: read-out: GI; in short: as §1
MCF7 [13] = experiment: Growth inhibition of human MCF7 cells at 5 uM after 24 hrs by MTT assay relative to control; type: functional; conditions: MCF7, 24 h, read-out: GI; in short: as §1
HeLa [14] = experiment: Growth inhibition of human HeLa cells at 5 uM after 24 hrs by MTT assay relative to control; type: functional; conditions: read-out: GI; in short: as §1

Row | Structure (SMILES) | inhibition of growth at 10 µM (HCT-116 [1]) | inhibition of growth at 5 µM (HCT-116 [2]) | Activity (L02) | inhibition of growth at 2.5 µM (HCT-116 [3]) | inhibition of growth at 2.5 µM (HCT-116 [4]) | inhibition of growth at 10 µM (A549 [5]) | inhibition of growth at 10 µM (HepG2 [6]) | inhibition of growth at 10 µM (KB [7]) | inhibition of growth at 10 µM (MCF7 [8]) | inhibition of growth at 10 µM (HeLa [9]) | inhibition of growth at 5 µM (A549 [10]) | inhibition of growth at 5 µM (HepG2 [11]) | inhibition of growth at 5 µM (KB [12]) | inhibition of growth at 5 µM (MCF7 [13]) | inhibition of growth at 5 µM (HeLa [14])
1 | CS(=O)(=O)c1ccc(-c2cnc3[nH]cc(-c4nnc(-c5ccccn5)o4)c(=O)c3c2)cc1 | 16.2% | 11.3% | Non-Toxic | 5.37% | 34.3% | – | – | – | – | – | – | – | – | – | –
2 | CS(=O)(=O)c1ccc(-c2cnc3[nH]cc(-c4nnc(-c5ccncc5)o4)c(=O)c3c2)cc1 | 7.83% | 5.61% | Non-Toxic | 2.64% | 29.2% | 12.1% | 6.65% | 3.02% | 4.27% | 18.4% | 6.76% | 3.49% | 2.16% | 2.35% | 7.08%
3 | CS(=O)(=O)c1ccc(-c2cnc3[nH]cc(-c4nnc(-c5ccccc5)o4)c(=O)c3c2)cc1 | 15.7% | 8.6% | Non-Toxic | 0.53% | 27.2% | 9.51% | 6.98% | 5.2% | 2.83% | 17.5% | 8.17% | 5.46% | 4.38% | 1.38% | 8.58%
4 | O=c1c(-c2nnc(-c3ccc(F)cc3)o2)c[nH]c2ncc(-c3cccnc3)cc12 | 19.7% | 11.1% | Non-Toxic | 9.87% | 20.1% | – | – | – | – | – | – | – | – | – | –
5 | N#Cc1ccc(-c2cnc3[nH]cc(-c4nnc(-c5ccc(Cl)cc5)o4)c(=O)c3c2)cc1 | 18.3% | 17.9% | Non-Toxic | 13.7% | 35.4% | 12.5% | 12.7% | 9.73% | 19.7% | 13.7% | 7.6% | 11.5% | 7.35% | 4.65% | 4.8%
6 | O=c1c(-c2nnc(-c3ccc(Cl)cc3)o2)c[nH]c2ncc(-c3cccnc3)cc12 | 11.8% | 15.9% | Non-Toxic | 10.4% | 20.1% | – | – | – | – | – | – | – | – | – | –
7 | CS(=O)(=O)c1ccc(-c2cnc3[nH]cc(-c4nnc(-c5ccc(Cl)cc5)o4)c(=O)c3c2)cc1 | 17% | 16.4% | Non-Toxic | 2.06% | 24.9% | 26.8% | 11.6% | 9.3% | 13.1% | 1.64% | 23.8% | 11.2% | 2.15% | 0.86% | 1.07%
8 | CS(=O)(=O)c1ccc(-c2cnc3[nH]cc(-c4nnc(-c5cccnc5)o4)c(=O)c3c2)cc1 | 14.7% | 9.26% | Non-Toxic | 4.32% | 28.6% | – | – | – | – | – | – | – | – | – | –
9 | O=c1c(-c2nnc(-c3ccc(Cl)cc3)o2)c[nH]c2ncc(-c3ccccc3)cc12 | 21.6% | 12.3% | Non-Toxic | 9.81% | 29.8% | 9.77% | 14.9% | 19.5% | 26.9% | 31.3% | 1.44% | 5.1% | 2.15% | 11.9% | 3.55%
10 | CS(=O)(=O)c1ccc(-c2cnc3[nH]cc(-c4nnc(-c5ccc(F)cc5)o4)c(=O)c3c2)cc1 | 18.6% | 14.9% | Non-Toxic | 10.7% | 39.5% | 3.59% | 11.1% | 7.58% | 8.1% | 15.7% | 3.11% | 9.45% | 2.55% | 3.78% | 8.47%
11 | N#Cc1ccc(-c2cnc3[nH]cc(-c4nnc(-c5ccc(F)cc5)o4)c(=O)c3c2)cc1 | 18.9% | 12.6% | Non-Toxic | 10.2% | 25.6% | – | – | – | – | – | – | – | – | – | –
12 | O=c1c(-c2nnc(-c3ccc(F)cc3)o2)c[nH]c2ncc(-c3ccncc3)cc12 | 20.5% | 10.9% | Non-Toxic | 7.54% | 19.6% | – | – | – | – | – | – | – | – | – | –
